# Laboratory results published in ChEMBL document CHEMBL3259807, “Structure-activity relationships of pyrazole derivatives as potential therapeutics for immune thrombocytopenias” (Bioorg Med Chem, 2014).
# Assays:
# [1] = Distribution coefficient, log D of the compound at 10 mM at pH 7.4 by pH-metric method; type: physicochemical; conditions: octanol/water
# [2] = Acidic dissociation constant, pKa of the compound at 10 mM; type: physicochemical
# PBMC [3] = experiment: Induction of apoptosis in human PBMC assessed as apoptotic index at 10 uM after 1 hr by Annexin V/propidium iodide staining-based FACS analysis relative to IVIg; type: cell-based; conditions: in the assay text read “relative to vehicle” for “relative to IVIg”
# Summary of the method: (§1)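 Ficoll-isolated human PBMC cultured overnight in 10% FBS medium, 37 °C, 5% CO2. After 1 h adherence, non-adherent cells removed, and the rest were exposed to compound at 10 and 100 µM for 1 h. Cells were then scraped and stained with Annexin V-APC plus PI (1 µg/mL) for flow cytometry. AI = fold increase in % apoptotic cells (Annexin V+ and Annexin V+/PI+) over vehicle.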
# PBMC [4] = experiment: Inhibition of human PBMC-induced phagocytosis of antibody-opsonized RBC at 5 uM incubated for 1 hr prior to RBC addition measured after 2 hrs by phase-contrast microscopy; type: functional
# Summary of the method: (§2)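 Ficoll-isolated human PBMC cultured overnight (10% FBS, 37 °C, 5% CO2). 7×10^5 cells adhered 1 h on chamber slides, then non-adherent cells removed. Compound or IVIg was added for 1 h, media aspirated, and anti-D-opsonized human R2R2 RBCs added for 2 h. Slides were methanol-fixed and read by phase-contrast, counting ≥100 monocytes for the phagocytosis index. Results are normalized to vehicle (100% phagocytosis). Screen at 5 µM; titration 0.5–100 µM.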
# PBMC [5] = experiment: Induction of apoptosis in human PBMC assessed as apoptotic index at 100 uM after 1 hr by Annexin V/propidium iodide staining-based FACS analysis relative to IVIg; type: cell-based; conditions: in the assay text read “relative to vehicle” for “relative to IVIg”; summary of the method: as §1
# [6] = Basic dissociation constant, pKa of the compound at 10 mM; type: physicochemical
# PBMC [7] = experiment: Inhibition of human PBMC-induced phagocytosis of antibody-opsonized RBC incubated for 1 hr prior to RBC addition measured after 2 hrs by phase-contrast microscopy; type: functional, cell-based; summary of the method: as §2
SMILES,logD at 10000 µM [1],pKa at 10000 µM [2],Ratio (PBMC [3]),inhibition at 5 µM (PBMC [4]) [%],Ratio (PBMC [5]),pKa at 10000 µM [6],IC50 (PBMC [7]) [µM]
Cc1nn(-c2ccccc2)c(S)c1C(=O)c1ccccc1,-0.3,10.3,2,0,1.6,2.9,–
Cc1nn(-c2ccccc2)c(SSc2c(C(=O)c3ccccc3)c(C)nn2-c2ccccc2)c1C(=O)c1ccccc1,8,–,0.8,32,1,3.2,–
Cc1cc(SSc2cc(C)nn2-c2ccccc2)n(-c2ccccc2)n1,3.2,–,1,45,5.4,4.8,–
Cc1cc(CCc2cc(C)nn2-c2ccccc2)n(-c2ccccc2)n1,1.3,–,1,14,0.9,2.5,–
Cc1cc(COc2cc(C)nn2-c2ccccc2)n(-c2ccccc2)n1,2.2,–,1.1,16,0.9,2.7,–
Cc1cc(CNCc2cc(C)nn2-c2ccccc2)n(-c2ccccc2)n1,5,–,1.1,20,0.9,2.2,–
Cc1cc(OCCOc2cc(C)nn2-c2ccccc2)n(-c2ccccc2)n1,-1.6,–,1,4,1,2.2,–
Cc1cc(Oc2c(N)c(C)nn2-c2ccccc2)n(-c2ccccc2)n1,4,–,1.2,2,1,3.4,–
Cc1cc(COc2cc(C)nn2-c2ccc([N+](=O)[O-])cc2)n(-c2ccccc2)n1,3.7,–,0.8,16,0.8,2,–
Cc1cc(COc2cc(C)nn2-c2ccccc2)n(Cc2ccccc2)n1,5.3,–,1.1,0,1,2.1,–
Cc1cc(OCc2cc(C)nn2-c2ccccc2)n(CC2CCCCC2)n1,4.3,–,1,45,1.1,3.6,–
Cc1cc(COc2cc(C)nn2C2CCCC2)n(-c2ccccc2)n1,1.7,–,0.9,17,1.2,2.7,–
Cc1cc(OCc2cc(C)nn2-c2ccccc2)n(CCN)n1,5,–,1.1,33,1,2.5,–
Cc1cc(OCc2cc(C)nn2-c2ccccc2)n(CC(=O)O)n1,1.2,3.4,1.1,10,1.2,7.3,–
Cc1cc(OCc2cc(C)nn2-c2ccccc2)[nH]n1,2.9,12.5,1,6,1,2.4,–
Cc1cc(O)n(Cc2cc(C)nn2-c2ccccc2)n1,4.3,8.4,1.2,58,1.3,2.3,14
Cc1cc(OCC2CCCN2Cc2ccccc2)n(-c2ccccc2)n1 (stereo unspecified),4.5,–,1.1,15,0.9,2.4,–
Cc1nn(-c2ccccc2)c(S)c1C(=O)c1ccno1,–,–,–,–,–,–,250
